Results: ChEMBL document CHEMBL1909507, “Substituted phenyl 4-(2-oxoimidazolidin-1-yl)benzenesulfonamides as antimitotics. Antiproliferative, antiangiogenic and antitumoral activity, and quantitative structure-activity relationships” (Eur J Med Chem, 2011)
Each block holds one compound with its values, some of them ahead of it. Active and inactive are the calls of the source. The calls are words filed in the database; no cut-off is given here.

What was measured:
M21 = experiment: Antiproliferative activity against human M21 cells after 48 hrs by SRB assay; format: functional, cell-based; settings: M21, 48 h
Method in brief: (§1)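 Adherent cells were seeded per line (e.g. HT-29 5000, M21 3500, MCF7 7500, CHO and CHO-VV 3-2 and CHO-TAX 5-6 1000 cells/well) and grown 24 h at 37 °C, 5% CO₂. DMSO-solubilized drug was diluted in medium and added at 1000–0.98 nM for 48 h. Cells were fixed with cold 10% TCA and stained with 0.1% sulforhodamine B, with absorbance read at 530–565 nm.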

MCF7 = experiment: Antiproliferative activity against human MCF7 cells after 48 hrs by SRB assay; format: functional, cell-based; settings: MCF7, 48 h; method in brief: as §1
HT-29 = experiment: Antiproliferative activity against human HT-29 cells after 48 hrs by SRB assay; format: functional, cell-based; settings: HT-29, 48 h; method in brief: as §1
MDA-MB-231 = experiment: Displacement of N,N'-ethylenebis(iodoacetamide) from beta-tubulin colchicine-binding site in human MDA-MB-231 cells at 1000 times IC50 preincubated for 2 hrs before N,N'-ethylenebis(iodoacetamide) addition measured after 1.5 hrs by chemiluminescence assay; format: cell-based
Method in brief: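 EBI (100, final) was added for 1.5 h at 37 °C with drug present; control was 0.5% DMSO. Sonicated lysates (20 µg protein) were run on 10% SDS-PAGE and blotted with anti-β-tubulin TUB 2.1. The β-tubulin–EBI adduct was scored by ECL.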

[1] = Antiproliferative activity against mouse P388D1 after 48 hrs by SRB assay; settings: P388D1, 48 h
[2] = Antiproliferative activity against mouse B16F0 after 48 hrs by SRB assay

SMILES: O=C(CI)NCCNC(=O)CI
Activity (MDA-MB-231): inactive

SMILES: CCC(C)c1ccc(NS(=O)(=O)c2ccc(N3CCNC3=O)cc2)cc1 (stereo unspecified)
IC50 (M21): > 1000 nM | IC50 (MCF7): > 1000 nM | IC50 (HT-29): > 1000 nM

SMILES: O=C1NCCN1c1ccc(S(=O)(=O)Nc2ccc(C3CCCCC3)cc2)cc1
IC50 (M21): > 1000 nM | IC50 (MCF7): > 1000 nM | IC50 (HT-29): > 1000 nM

SMILES: CCCCCc1ccc(NS(=O)(=O)c2ccc(N3CCNC3=O)cc2)cc1
IC50 (M21): 870 nM | IC50 (MCF7): > 1000 nM | IC50 (HT-29): 990 nM

SMILES: CC(=O)O[C@H]1C(=O)[C@@]2(C)[C@H]([C@H](OC(=O)c3ccccc3)[C@]3(O)C[C@H](OC(=O)[C@H](O)[C@@H](NC(=O)c4ccccc4)c4ccccc4)C(C)=C1C3(C)C)[C@]1(OC(C)=O)CO[C@@H]1C[C@@H]2O [PACLITAXEL]
IC50 [1]: 35 nM | IC50 [2]: 28 nM

SMILES: CCCCCCOc1ccc(NS(=O)(=O)c2ccc(N3CCNC3=O)cc2)cc1
IC50 (M21): > 1000 nM | IC50 (MCF7): > 1000 nM | IC50 (HT-29): > 1000 nM

SMILES: COc1ccc(NS(=O)(=O)c2ccc(N3CCNC3=O)cc2)cc1
IC50 (M21): 580 nM | IC50 (MCF7): > 1000 nM | IC50 (HT-29): 800 nM

More lines, main results first:

IC50 (MCF7): 350 nM | IC50 (HT-29): 240 nM
SMILES: CCc1ccccc1NS(=O)(=O)c1ccc(N2CCNC2=O)cc1
IC50 (M21): 180 nM

IC50 (MCF7): 220 nM | IC50 (HT-29): 200 nM
SMILES: O=C1NCCN1c1ccc(S(=O)(=O)Nc2cccc(Oc3ccccc3)c2)cc1
IC50 (M21): 83 nM

IC50 (MCF7): 690 nM | IC50 (HT-29): 370 nM
SMILES: O=C1NCCN1c1ccc(S(=O)(=O)Nc2ccc(F)cc2)cc1
IC50 (M21): 230 nM

IC50 (MCF7): > 1000 nM | IC50 (HT-29): > 1000 nM
SMILES: CC(C)(C)c1ccc(NS(=O)(=O)c2ccc(N3CCNC3=O)cc2)cc1
IC50 (M21): > 1000 nM

IC50 (MCF7): 810 nM | IC50 (HT-29): 660 nM
SMILES: CCc1ccc(NS(=O)(=O)c2ccc(N3CCNC3=O)cc2)cc1
IC50 (M21): 480 nM

IC50 (MCF7): 230 nM | IC50 (HT-29): 230 nM
SMILES: Cc1ccc(NS(=O)(=O)c2ccc(N3CCNC3=O)cc2)cc1C
IC50 (M21): 94 nM

IC50 (MCF7): 610 nM | IC50 (HT-29): 520 nM
SMILES: COc1ccc(NS(=O)(=O)c2ccc(N3CCNC3=O)cc2)cc1OC
IC50 (M21): 340 nM

IC50 (MCF7): 620 nM | IC50 (HT-29): 350 nM
SMILES: O=C1NCCN1c1ccc(S(=O)(=O)Nc2ccc(F)c(F)c2)cc1
IC50 (M21): 220 nM

IC50 (MCF7): 600 nM | IC50 (HT-29): 650 nM
SMILES: O=C1NCCN1c1ccc(S(=O)(=O)Nc2ccc(I)cc2)cc1
IC50 (M21): 260 nM

IC50 (MCF7): 470 nM | IC50 (HT-29): 280 nM
SMILES: O=C1NCCN1c1ccc(S(=O)(=O)Nc2ccccc2)cc1
IC50 (M21): 200 nM

IC50 (MCF7): 480 nM | IC50 (HT-29): 450 nM
SMILES: O=C1NCCN1c1ccc(S(=O)(=O)Nc2ccc3c(c2)Cc2ccccc2-3)cc1
IC50 (M21): 370 nM
